Inhibition data for one compound are collected here from ChEMBL document CHEMBL4619773, “Chemoreactive-Inspired Discovery of Influenza A Virus Dual Inhibitor to Block Hemagglutinin-Mediated Adsorption and Membrane Fusion” (J Med Chem, 2020).

Assay [1] concerns Influenza A virus (A/Puerto Rico/8/1934(H1N1)). Kind of assay: Inhibition of Hemagglutinin T359A mutant in Influenza A virus (A/Puerto Rico/8/1934(H1N1))/H1N1 pseudovirus infected in 293FT cells assessed as reduction in virus infection at 50 ug/ml pre-treated with virus before infection and measured after 48 hrs by inverted fluorescence microscopy. In kind it is cell-based. The gist of the method: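 PR8 pseudoviruses (IAV-GFP) carrying wild-type HA or a mutant HA (T30N/E233D/T359A or T359A) were made in 293FT cells by co-transfecting HA, NA, HIV backbone and GFP reporter plasmids, and supernatants were harvested at 48 h. Pseudovirus was pretreated with compound at 50 µg/ml for 1 h at 37 °C before infection. Infected GFP-positive cells were viewed by fluorescence microscopy 48 h p.i.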

For assay [2] the test system is unchanged. Kind of assay: Inhibition of Hemagglutinin T30N/E233D/T359A mutant in Influenza A virus (A/Puerto Rico/8/1934(H1N1))/H1N1 pseudovirus infected in 293FT cells assessed as reduction in virus infection at 50 ug/ml pre-treated with virus before infection and measured after 48 hrs by inverted fluorescence microscopy. In kind it is cell-based. The gist of the method:
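GFP-reporter lentiviral pseudoviruses bearing PR8 wild-type or mutant (T30N/E233D/T359A or T359A) HA plus NA were produced in 293FT cells. Pseudovirus was pretreated with 50 µg/ml compound for 1 h at 37 °C before infection. GFP-positive cells were counted by fluorescence microscopy at 48 h p.i.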

The source made the active and inactive calls. No cut-off for these calls is given here.

Take `CC(=O)c1cc(C)c(O)c(Cc2[nH]c3ccccc3c2Cc2c(O)c(C)cc(C(C)=O)c2O)c1O`: the inhibition entry in assay [1] and in assay [2] was “inactive” throughout.
